Experiments:
[1] = Selectivity index, ratio of CC50 for human MT4 cells to EC50 for HIV13B; assay type: toxicity, cell-based; conditions: read-out: Ratio CC50/EC50
Procedure, shortened: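 Index calculated as CC50/EC50. CC50 is the concentration reducing MT-4 viability by 50%. EC50 is 50% protection against HIV-1 IIIB CPE after infection with 100–300 CCID50, across five-fold serial dilutions. Both are read by MTT assay.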

[2] = Cytotoxicity against human MT4 cells by MTT assay; assay type: cell-based
Procedure, shortened: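 MT-4 cell viability read by MTT reduction to formazan by mitochondrial dehydrogenase, measured spectrophotometrically, across drug dilutions. CC50 is concentration reducing MT-4 viability by 50%. Values are averages ± SD.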

[3] = molecular target: Human immunodeficiency virus type 1 integrase (Human immunodeficiency virus 1, UniProt Q7ZJM1); experiment: Inhibition of HIV-1 integrase after 1 hr by ELISA
[4] = system: Human immunodeficiency virus 1; experiment: Antiviral activity against HIV1 3B infected in human MT4 cells assessed as inhibition of virus-induced cytopathic effect by MTT assay; assay type: functional, organism-based; conditions: Human immunodeficiency virus 1, 3B
Procedure, shortened: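 HIV-1 IIIB stock titrated on MT-4 cells to set CCID50. MT-4 cells infected with 100–300 CCID50 in presence of five-fold serial drug dilutions. Viability read by MTT reduction to formazan, measured spectrophotometrically. EC50 is concentration giving 50% protection against viral CPE. Values are averages ± SD.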

[5] = molecular target: Human immunodeficiency virus type 1 integrase (Human immunodeficiency virus 1) (UniProt Q7ZJM1)
Sequence of Human immunodeficiency virus type 1 integrase (Human immunodeficiency virus 1) (Q7ZJM1 as listed by the source): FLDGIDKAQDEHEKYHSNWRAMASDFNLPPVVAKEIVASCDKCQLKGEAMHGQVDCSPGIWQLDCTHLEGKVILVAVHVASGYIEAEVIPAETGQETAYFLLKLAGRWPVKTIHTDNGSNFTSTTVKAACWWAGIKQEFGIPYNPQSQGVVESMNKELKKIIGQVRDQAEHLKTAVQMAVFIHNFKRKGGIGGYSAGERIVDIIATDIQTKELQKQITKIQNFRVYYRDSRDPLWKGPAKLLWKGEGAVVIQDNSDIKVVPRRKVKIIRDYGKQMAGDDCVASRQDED

Sequence of Human immunodeficiency virus type 1 integrase (Q7ZJM1 whole entry): as the sequence (Q7ZJM1 as listed by the source) above

Compound | selectivity ratio [1] | CC50 [2] [µM] | IC50 [3] [µM] | EC50 [4] [µM] | C50 [5] [µM]
COc1ccc2c(c(C(=O)/C=C(\O)C(=O)O)cn2Cc2ccc(F)cc2)c1OC | 104 | 126 | 1.45 | 1.21 | 0.047
CCOC(=O)/C(O)=C/C(=O)c1cn(Cc2ccc(F)cc2)c2cc(OC)cc(OC)c12 | 22 | 55.4 | 2.79 | 2.48 | 1.29
COc1cccc2c1c(C(=O)/C=C(\O)C(=O)O)cn2Cc1ccc(F)cc1 | 70 |  |  |  | 0.14
CCOC(=O)/C(O)=C/C(=O)c1cn(Cc2ccc(F)cc2)c2c(OC)c(OC)ccc12 | 11 | 119 | 7.41 | 10.4 | 17.4
CCOC(=O)/C(O)=C/C(=O)c1cn(Cc2ccc(F)cc2)c2ccc(OC)c(OC)c12 | 28 | 111 | 0.9 | 3.96 | 0.015
CCOC(=O)/C(O)=C/C(=O)c1cn(Cc2ccc(F)cc2)c2cc(OC)c(OC)cc12 | < 1 | 21.8 | 4.4 | > 21.8 | 7.69
Cc1nnc(C(=O)NC(C)(C)c2nc(C(=O)NCc3ccc(F)cc3)c(O)c(=O)n2C)o1 |  | > 18 |  |  | 
COc1ccc2c(C(=O)/C=C(\O)C(=O)O)cn(Cc3ccc(F)cc3)c2c1OC | 9 | 130 | 3.55 | 14.7 | 6.37
COc1cc(OC)c2c(c1)c(C(=O)/C=C(\O)C(=O)O)cn2Cc1ccc(F)cc1 | 7 | 58.5 | 0.251 | 8.51 | 0.006
COc1cc(OC)c2c(C(=O)/C=C(\O)C(=O)O)cn(Cc3ccc(F)cc3)c2c1 | 6 | 20.7 | 0.47 | 3.2 | 0.28
CCOC(=O)/C(O)=C/C(=O)c1cn(Cc2ccc(F)cc2)c2c(OC)ccc(OC)c12 |  |  |  |  | 0.66
CCOC(=O)/C(O)=C/C(=O)c1cn(Cc2ccc(F)cc2)c2c(OC)cc(OC)cc12 | < 1 | 62.1 | 18.1 | > 62.1 | 34.9
COc1cc2c(C(=O)/C=C(\O)C(=O)O)cn(Cc3ccc(F)cc3)c2cc1OC | 6 | 65.5 | 0.547 | 10.5 | 0.119

From ChEMBL document CHEMBL1667799, “HIV-1 integrase strand-transfer inhibitors: design, synthesis and molecular modeling investigation” (Eur J Med Chem, 2011)
